Screening results (PubChem)
The list is not random: actives were taken first. Their share in the collection is about 1.9%.
TbMetRS inhib: Trypanosoma brucei MetRS inhibition; AID 624268; purified T. brucei MetRS, ATP depletion, Kinase-Glo luminescence; inhibition, % at 11.9 µM; 360,000 tested, 0.4% active;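 active = inhibition above a per-plate cutoff of the control wells' mean inhibition plus 3 SD, cut at about 5.5% in these data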
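System: purified T. brucei MetRS enzyme / Detection: Kinase-Glo luciferase luminescence reporting remaining unconsumed ATP / Medium: HEPES buffer with MgCl2, KCl, DTT, spermine, BSA, pyrophosphatase / Replication: singlicate, one well per compound / Evaluation: percent inhibition relative to median high and low control wells / Schedule: 2 h aminoacylation at 25 °C after 15 min preincubation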
HGIII-sPLA2 inh: Blocks human group III sPLA2 activity. inhibition, % at 12.2 µM. 370,000 tested, 0.56% active. QFRET BODIPY PC-A2 liposome hydrolysis, fluorescence;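 active = inhibition above mean plus 3 SD of compounds lying within the high and low control bounds, cut at about 19% in these data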
PLCg1 inh: inhibitors of human phospholipase C gamma1. P19174. purified PLC-gamma1, fluorogenic substrate, fluorescence. inhibition, % at 12.2 µM. 370,000 tested, 0.84% active. AID 720700; in the data active = inhibition above about 9.5%
PLCb3 inh: PLC-beta3 (human) inhibition, primary screen | Q01970 | Purified PLC-beta3, fluorogenic substrate, fluorescence | inhibition, % at 12.2 µM | 370,000 tested, 0.18% active | AID 720704
Tb MetRS conf: confirmation of Trypanosoma brucei MetRS inhibitors | AID 624412 | 1,400 tested, 93% active | T. brucei MetRS enzyme, luminescence (ATP depletion) | shares compounds with TbMetRS inhib | inhibition, % at 11.9 µM; in the data active = inhibition above about 7%
Jurkat cytotox: Jurkat T cell cytotoxicity for MetRS hits; Jurkat cells viability, ATP luminescence; shares compounds with TbMetRS inhib; 1,400 tested, 12% active; inhibition, % at 8.3 µM; in the data active = inhibition above about 15%
Tb MetRS inh FP: orthogonal test for Trypanosoma brucei MetRS inhibitors; shares compounds with TbMetRS inhib; purified T. brucei MetRS, fluorescence polarization; inhibition, % at 11.9 µM; 1,400 tested, 44% active; AID 651607; in the data active = inhibition above about 17%
PLCg1 ctr: PLC-gamma1 inhibition, counter-screen for PLC-beta3 hits. 3,300 tested, 3.1% active. purified PLC-gamma1, fluorogenic substrate, fluorescence. inhibition, % at 12.3 µM. shares compounds with PLCg1 inh. AID 743258; in the data active = inhibition above about 9.5%
PLCb3 confirm: confirmation of human PLC-beta3 inhibitors. shares compounds with PLCg1 inh. purified PLC-beta3, fluorogenic substrate fluorescence. inhibition, % at 12.3 µM. 3,300 tested, 1% active. AID 743261
Numbers stand for hits; . = inactive; / = no result given. Cut-off read from the data, not from the text of the source, unless noted: active = inhibition above about 11%; inactive = the rest.

SMILES	TbMetRS inhib	HGIII-sPLA2 inh	PLCg1 inh	PLCb3 inh	Tb MetRS conf	Jurkat cytotox	Tb MetRS inh FP	PLCg1 ctr	PLCb3 confirm
NC(=NCCc1c[nH]c2ccccc12)NC(=O)c1ccc(Cl)cc1	29	.	10.0	.	35	.	.	.	.
Cc1cc(N2CCNC[C@@H]2C)ccc1N1C[C@@H](C)O[C@@H](C)C1	/	.	.	.	/	/	/	/	/
NC(=O)c1ncn([C@@H]2O[C@H](C(=O)N[C@H](Cc3c[nH]c4ccccc34)C(=O)N3CCN(C(=O)N4CCOCC4)CC3)[C@@H](O)[C@H]2O)n1	/	.	.	.	/	/	/	/	/
O=S1(=O)N[C@@H](Cc2ccccc2)COc2cccc(NCCO)c21	/	.	.	.	/	/	/	/	/
O=C(NCc1nc2ccccc2[nH]1)C1=C[C@@H](c2ccc(Br)cc2)C[C@@H](OCc2ccc(CO)cc2)O1	78.6	.	.	.	101.4	.	84.1	/	/
O=C1C(=O)c2cccnc2-c2ncccc21	15	.	53	.	9.7	97	.	51	.
CCOC(=O)C1(C(C)(C)CC)CC(CSc2nc3ccccc3[nH]2)OC1=O (stereo not given)	5.7	.	12	.	15	.	.	.	.
COP(=O)(CC(=O)OC(C)(C)C)C(CC(C)C)NC(=O)OCc1ccccc1 (stereo not given)	/	.	.	.	/	/	/	/	/
CCOC(=O)[C@]12CCCCC/C=C\1N(CCc1ccc(Cl)cc1)C(=O)[C@H]2CC(=O)NCC12CC3CC(CC(C3)C1)C2	/	.	.	.	/	/	/	/	/
OC(CNc1ccccc1)COc1ccc(OCC(O)CNc2ccccc2)cc1 (stereo not given)	.	.	.	.	/	/	/	/	/
Cc1sc(-c2ccccn2)nc1OC(=O)c1ccc(F)cc1F	.	.	.	.	/	/	/	/	/
CCCc1nc2c(=O)n(C)c(=O)nc-2n(C)n1	17	.	55	.	20	73	.	43	.
CC(c1ccccc1)n1cc(C(=O)N2CCCN(Cc3ccccc3)CC2)nn1 (stereo not given)	/	.	.	.	/	/	/	/	/
COc1cccc(C(c2c(C)[nH]n(-c3ccccc3)c2=O)c2c(C)[nH]n(-c3ccccc3)c2=O)c1OC	7.7	.	18	.	.	19	.	.	.
Cc1ccc(NC(=O)CNc2cc(S(=O)(=O)N3CCOCC3)ccc2NCC2CCCO2)cc1F (stereo not given)	15	.	.	.	21	.	.	/	/
Cn1nc(-c2ccccn2)nc2c(=O)n(C)c(=O)nc1-2	31	.	51	.	31	66	.	32	.
O=C(c1ccc2c(c1)C(=O)NC2=O)c1ccc2c(c1)C(=O)NC2=O	/	.	.	.	/	/	/	/	/
CCN1C(=O)C(CC(=O)Nc2ccc(OC)cc2)N(CCc2ccc(OC)cc2)C1=S (stereo not given)	36	.	.	14	51	.	34	.	.
COc1cccc(C(c2c(C)[nH]n(-c3ccccc3)c2=O)c2c(C)[nH]n(-c3ccccc3)c2=O)c1O	8.1	.	25	.	.	.	.	.	.
Oc1ccccc1C1OCC2(CO1)COC(c1ccccc1O)OC2 (stereo not given)	.	.	.	.	/	/	/	/	/
Cc1[nH]n(-c2ccccc2)c(=O)c1C(c1ccc(O)c([N+](=O)[O-])c1)c1c(C)[nH]n(-c2ccccc2)c1=O	13	.	22	.	.	.	.	.	.
C[C@H](O)[C@@H]1C(=O)N2CCc3c([nH]c4c(-c5ccc6c(c5)OCO6)cccc34)[C@@H]2C[C@@H]1N(C)C(=O)OCc1ccccc1	/	.	.	.	/	/	/	/	/
COCc1cc(N2CCN(C(=O)OC(C)(C)C)C[C@H]2C)ccc1N1CC[C@@H](O)C1	/	.	.	.	/	/	/	/	/
